Legend:
KYSE-140 = assay: Cytotoxicity against human KYSE-140 cells after 48 hrs by CCK8 assay; type: functional, cell-based; conditions: KYSE-140, 48 h
Method in brief: (§1)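 Exponentially growing Huh7 or KYSE-140 cells seeded at 4,000 cells/well, adhered overnight, then exposed to 6 concentrations for 48 h; DMSO vehicle control. CCK-8 added, 2 h at 37 °C in dark, absorbance at 450 nm. Viability as percent of control OD; IC50 by curve fitting, at least three experiments.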

[1] = molecular target: Sigma non-opioid intracellular receptor 1 (Cavia porcellus, UniProt Q60492); assay: Displacement of [3H]-(+)-pentazocine from sigma-1 receptor in guinea pig brain membranes after 120 mins by microbeta scintillation counting method; type: cell membranes, Membrane
Method in brief: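 Guinea pig brain membranes (frozen brains minus cerebellum; 300 µg) incubated with 6 nM [3H]-(+)-pentazocine stock (~42 Ci/mmol), 50 mM Tris-HCl pH 8.0, 25 °C, 120 min. Compounds from ethanol, 0.1-1000 nM, 10 points. Ice-cold 10 mM Tris stop, GF/B filtration, scintillation counting. Nonspecific defined with (+)-pentazocine or haloperidol (10 µM).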

[2] = molecular target: Sigma non-opioid intracellular receptor 1 (Cavia porcellus) (UniProt Q60492); assay: Displacement of [3H]-(+)-pentazocine from sigma-1 receptor in guinea pig brain membranes at 1 uM after 120 mins by microbeta scintillation counting method relative to control; type: cell membranes; conditions: Membrane
Method in brief: (§2)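 Single-point screen at 1 µM for displacement of [3H](+)-pentazocine (sigma-1, guinea pig brain membranes) or [3H]-DTG (sigma-2, rat liver membranes, with 100 nM (+)-pentazocine); 25 °C, pH 8.0 Tris buffer. Hits were defined as >50% displacement.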

[3] = molecular target: T1, Sigma intracellular receptor 2 (Rattus norvegicus) (UniProt Q5U3Y7); assay: Displacement of [3H]DTG from sigma-2 receptor in Sprague-Dawley rat liver membranes at 1 uM after 120 mins in presence of (+)-pentazocine by microbeta scintillation counting method relative to control; type: cell membranes; conditions: Membrane; method in brief: as §2
T1 sequence (whole entry): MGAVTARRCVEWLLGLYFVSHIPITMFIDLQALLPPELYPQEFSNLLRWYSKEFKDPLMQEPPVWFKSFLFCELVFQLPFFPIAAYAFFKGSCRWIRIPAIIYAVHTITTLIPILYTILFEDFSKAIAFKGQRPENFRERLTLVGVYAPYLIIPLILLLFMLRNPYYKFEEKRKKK

[4] = molecular target: T2, Sigma intracellular receptor 2 (Rattus norvegicus, UniProt Q5U3Y7); assay: Displacement of [3H]DTG from sigma-2 receptor in Sprague-Dawley rat liver membranes after 120 mins in presence of (+)-pentazocine by microbeta scintillation counting method; type: cell membranes, Membrane
T2 sequence (Q5U3Y7 whole entry): T1 sequence (whole entry)

Huh-7 = assay: Cytotoxicity against human HuH7 cells after 48 hrs by CCK8 assay; type: functional, cell-based; conditions: Huh-7, 48 h; method in brief: as §1
[5] = Selectivity ratio of Ki for sigma-1 receptor in guinea pig brain membranes to Ki for sigma-2 receptor in Sprague-Dawley rat liver membranes; type: cell membranes
[6] = molecular target: Sigma non-opioid intracellular receptor 1 (Homo sapiens, UniProt Q99720); assay: Binding affinity to sigma-1 receptor (unknown origin)
[7] = molecular target: Sigma intracellular receptor 2 (Homo sapiens, UniProt Q5BJF2); assay: Binding affinity to sigma-2 receptor (unknown origin)
Sigma intracellular receptor 2 (Homo sapiens, UniProt Q5BJF2), sequence (Q5BJF2 whole entry): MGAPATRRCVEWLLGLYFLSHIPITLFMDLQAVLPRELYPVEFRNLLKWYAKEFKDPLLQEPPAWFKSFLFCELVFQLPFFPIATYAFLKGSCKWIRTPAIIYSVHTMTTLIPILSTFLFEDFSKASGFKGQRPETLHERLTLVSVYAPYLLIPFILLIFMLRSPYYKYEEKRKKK

Sigma non-opioid intracellular receptor 1 (Homo sapiens, UniProt Q99720), sequence (Q99720 whole entry): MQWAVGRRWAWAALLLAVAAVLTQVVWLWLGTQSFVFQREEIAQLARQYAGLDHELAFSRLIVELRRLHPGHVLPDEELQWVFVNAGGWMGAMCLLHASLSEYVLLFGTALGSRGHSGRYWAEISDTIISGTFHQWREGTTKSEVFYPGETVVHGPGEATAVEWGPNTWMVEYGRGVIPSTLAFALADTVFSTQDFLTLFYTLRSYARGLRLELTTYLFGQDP
Sigma non-opioid intracellular receptor 1 (Cavia porcellus), sequence (Q60492 whole entry): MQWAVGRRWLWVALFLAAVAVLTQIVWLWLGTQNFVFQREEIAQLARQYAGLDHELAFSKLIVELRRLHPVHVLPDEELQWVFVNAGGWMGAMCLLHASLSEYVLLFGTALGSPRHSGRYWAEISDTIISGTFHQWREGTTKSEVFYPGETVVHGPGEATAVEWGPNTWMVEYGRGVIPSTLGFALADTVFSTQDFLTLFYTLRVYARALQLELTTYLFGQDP
Sigma non-opioid intracellular receptor 1 (Cavia porcellus, UniProt Q60492), sequence (Q60492 whole entry): as above

In the case of `COc1cc2c(cc1OC)CN(CCCCn1cnc3cc(Cl)c([N+](=O)[O-])cc3c1=O)CC2`, the IC50 (KYSE-140) is reported as > 100 nM, the Ki [1] is reported as > 1000 nM and the inhibition [2] is reported as > 50%. The inhibition [3] was > 50%, the Ki [4] was > 1000 nM and the IC50 (Huh-7) was > 100 nM.

For `COc1ccc(C(O)CN2CCc3cc(OC)c(OC)cc3C2)c(OC)c1` (stereo not drawn), the IC50 (KYSE-140) was > 100 nM, the Ki [1] was > 1000 nM and the inhibition [2] was > 50%. For the same compound, the Ratio Ki [5] was > 16, the inhibition [3] was > 50% and the Ki [4] was 62 nM. The IC50 (Huh-7) was > 100 nM.

`COc1cc2c(cc1OC)CN(CCCCNC(=O)c1cc(I)cc(OC)c1OCC[18F])CC2` showed a Ki [6] of 2150 nM and a Ki [7] of 0.26 nM.

Compound `CC[C@H]1C[C@@H]2C[C@H]3c4[nH]c5ccc(OC)cc5c4CCN(C2)[C@@H]13` has a Ki [6] of 9310 nM and a Ki [7] of 90.4 nM.

In the case of `COc1ccc(C(=O)CCN2CCc3cc(OC)c(OC)cc3C2)c(C)c1`, the IC50 (KYSE-140) is reported as 60100 nM, the Ki [1] is reported as 13.3 nM and the inhibition [2] is reported as > 50%. For the same compound, the Ratio Ki [5] was 0.5, the inhibition [3] was > 50% and the Ki [4] was 23.7 nM. It also gave an IC50 (Huh-7) of 42800 nM.

In the case of `COc1cc2c(cc1OC)CN(CCn1cnc3cc(Cl)c([N+](=O)[O-])cc3c1=O)CC2`, the IC50 (KYSE-140) is reported as > 100 nM, the Ki [1] is reported as > 1000 nM and the inhibition [2] is reported as > 50%. The inhibition [3] was > 50%, the Ki [4] was > 1000 nM and the IC50 (Huh-7) was > 100 nM.

`c1ccc2c(c1)c1ccccc1n2CCCN1CCN(C2CCCCC2)CC1` showed a Ki [6] of 3450 nM and a Ki [7] of 12.6 nM.

In the case of `COc1ccc(C(=O)CCCCN2CCc3cc(OC)c(OC)cc3C2)c(OC)c1`, the IC50 (KYSE-140) is reported as 88300 nM, the Ki [1] is reported as 32.9 nM and the inhibition [2] is reported as > 50%. The Ratio Ki [5] was 5.6, the inhibition [3] was > 50% and the Ki [4] was 5.8 nM. For the same compound, the IC50 (Huh-7) was > 100 nM.

With `COc1ccc(C(=O)CCCCN2CCc3cc(OC)c(OC)cc3C2)c(C)c1` the IC50 (KYSE-140) was > 100 nM, the Ki [1] was > 1000 nM and the inhibition [2] was > 50%. For the same compound, the Ratio Ki [5] was > 196, the inhibition [3] was > 50% and the Ki [4] was 5.1 nM. For the same compound, the IC50 (Huh-7) was > 100 nM.

In the case of `COc1ccc(C(=O)CCN2CCc3cc(OC)c(OC)cc3C2)c(OC)c1`, the IC50 (KYSE-140) is reported as > 100 nM, the Ki [1] is reported as > 1000 nM and the inhibition [2] is reported as > 50%. The Ratio Ki [5] was > 14, the inhibition [3] was > 50% and the Ki [4] was 68.1 nM. It also gave an IC50 (Huh-7) of 75300 nM.

— ChEMBL document CHEMBL4145543, “Synthesis and pharmacological evaluation of 6,7-dimethoxy-1,2,3,4-tetrahydroisoquinoline derivatives as sigma-2 receptor ligands” (Eur J Med Chem, 2018)
